Data as given in ChEMBL document CHEMBL4002555, “Bioactive Pentacyclic Triterpenoids from the Leaves of Cleistocalyx operculatus” (J Nat Prod, 2016).

Key:
RAW264.7 [1] = assay: Anti-inflammatory activity in mouse RAW264.7 cells assessed as inhibition of LPS-induced TNF-alpha production at 2 uM pretreated for 1 hr followed by LPS stimulation measured after 24 hrs by ELISA relative to control; assay type: functional
How it was run: (§1)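 LPS-stimulated RAW 264.7 macrophages, with IL-6 and TNF-α production read separately. Test concentrations were 0.4, 2, 10 and 50 μM, and dexamethasone was the reference drug. Results are given as percent inhibition of cytokine production.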

RAW264.7 [2] = assay: Anti-inflammatory activity in mouse RAW264.7 cells assessed as inhibition of LPS-induced TNF-alpha production at 10 uM pretreated for 1 hr followed by LPS stimulation measured after 24 hrs by ELISA relative to control; assay type: functional; how it was run: as §1
RAW264.7 [3] = assay: Anti-inflammatory activity in mouse RAW264.7 cells assessed as inhibition of LPS-induced IL-6 production at 10 uM pretreated for 1 hr followed by LPS stimulation measured after 24 hrs by ELISA relative to control; assay type: functional; how it was run: as §1
RAW264.7 [4] = assay: Anti-inflammatory activity in mouse RAW264.7 cells assessed as inhibition of LPS-induced TNF-alpha production at 50 uM pretreated for 1 hr followed by LPS stimulation measured after 24 hrs by ELISA relative to control; assay type: functional; how it was run: as §1
RAW264.7 [5] = assay: Anti-inflammatory activity in mouse RAW264.7 cells assessed as inhibition of LPS-induced IL-6 production at 2 uM pretreated for 1 hr followed by LPS stimulation measured after 24 hrs by ELISA relative to control; assay type: functional; how it was run: as §1
RAW264.7 [6] = assay: Anti-inflammatory activity in mouse RAW264.7 cells assessed as inhibition of LPS-induced IL-6 production at 50 uM pretreated for 1 hr followed by LPS stimulation measured after 24 hrs by ELISA relative to control; assay type: functional; how it was run: as §1
RAW264.7 [7] = assay: Anti-inflammatory activity in mouse RAW264.7 cells assessed as inhibition of LPS-induced TNF-alpha production at 0.4 uM pretreated for 1 hr followed by LPS stimulation measured after 24 hrs by ELISA relative to control; assay type: functional; how it was run: as §1
MCF7 = assay: Cytotoxicity against human MCF7 cells after 72 hrs by MTT assay; assay type: functional, cell-based; conditions: MCF7, 72 h
How it was run: (§2)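 MTT growth-inhibition assay in human HepG2 hepatocellular, NCI-N87 gastric and MCF-7 breast carcinoma lines, with a doxorubicin positive control. IC50 values are means ± SD from three individual experiments; >10.0 μM was taken as noncytotoxic.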

HepG2 = assay: Cytotoxicity against human HepG2 cells after 72 hrs by MTT assay; assay type: functional, cell-based; conditions: HepG2, 72 h; how it was run: as §2
[8] = Cytotoxicity against mouse RAW264.7 cells assessed as growth inhibition at 10 uM after 72 hrs by MTT assay relative to control; assay type: cell-based; conditions: read-out: GI
NCI-N87 = assay: Cytotoxicity against human NCI-N87 cells after 72 hrs by MTT assay; assay type: functional, cell-based; conditions: NCI-N87, 72 h; how it was run: as §2
RAW264.7 [9] = assay: Anti-inflammatory activity in mouse RAW264.7 cells assessed as inhibition of LPS-induced IL-6 production at 0.4 uM pretreated for 1 hr followed by LPS stimulation measured after 24 hrs by ELISA relative to control; assay type: functional; how it was run: as §1

## C[C@@H]1C[C@H]2[C@@H]3CCC4=CC(=O)C=C[C@]4(C)[C@@]3(F)[C@@H](O)C[C@]2(C)[C@@]1(O)C(=O)CO [DEXAMETHASONE]
RAW264.7 [1]
  inhibition at 2 µM: 71.8%
RAW264.7 [2]
  inhibition at 10 µM: 79.2%
RAW264.7 [3]
  inhibition at 10 µM: 80.4%
RAW264.7 [4]
  inhibition at 50 µM: 86.1%
RAW264.7 [5]
  inhibition at 2 µM: 75.9%
RAW264.7 [6]
  inhibition at 50 µM: 84.9%

## C[C@H]1[C@H](C)CC[C@]2(C(=O)O)CC[C@]3(C)C(=CC[C@@H]4[C@@]5(C)C[C@@H](O)[C@H](O)[C@@](C)(CO)[C@@H]5CC[C@]43C)[C@H]12 [ASIATIC ACID]
RAW264.7 [1]
  inhibition at 2 µM: < 50%
RAW264.7 [7]
  inhibition at 0.4 µM: < 50%
RAW264.7 [2]
  inhibition at 10 µM: < 50%
MCF7
  IC50: > 10 µM
RAW264.7 [3]
  inhibition at 10 µM: < 50%
RAW264.7 [4]
  inhibition at 50 µM: < 50%
RAW264.7 [5]
  inhibition at 2 µM: < 50%
HepG2
  IC50: > 10 µM
[8]
  inhibition at 72 h, 10 µM: < 5%
RAW264.7 [6]
  inhibition at 50 µM: < 50%
NCI-N87
  IC50: > 10 µM
RAW264.7 [9]
  inhibition at 0.4 µM: < 50%

## C=C1CC[C@]2(C(=O)O)CC[C@]3(C)C(=CC[C@@H]4[C@@]5(C)C[C@@H](O)[C@H](O)C(C)(C)[C@@H]5CC[C@]43C)[C@@H]2[C@H]1C
RAW264.7 [1]
  inhibition at 2 µM: < 50%
RAW264.7 [7]
  inhibition at 0.4 µM: < 50%
RAW264.7 [2]
  inhibition at 10 µM: < 50%
MCF7
  IC50: > 10 µM
RAW264.7 [3]
  inhibition at 10 µM: < 50%
RAW264.7 [4]
  inhibition at 50 µM: < 50%
RAW264.7 [5]
  inhibition at 2 µM: < 50%
HepG2
  IC50: > 10 µM
[8]
  inhibition at 72 h, 10 µM: < 5%
RAW264.7 [6]
  inhibition at 50 µM: < 50%
NCI-N87
  IC50: > 10 µM
RAW264.7 [9]
  inhibition at 0.4 µM: < 50%

## C[C@H]1[C@@H]2[C@H]3CC[C@@H]4[C@@]5(C)CC[C@H](O)C(C)(C)[C@@H]5CC[C@@]4(C)[C@]3(C)CC[C@@]23C[C@@H](O)[C@]1(C)OC3=O
RAW264.7 [1]
  inhibition at 2 µM: < 50%
RAW264.7 [7]
  inhibition at 0.4 µM: < 50%
RAW264.7 [2]
  inhibition at 10 µM: < 50%
MCF7
  IC50: > 10 µM
RAW264.7 [3]
  inhibition at 10 µM: < 50%
RAW264.7 [4]
  inhibition at 50 µM: < 50%
RAW264.7 [5]
  inhibition at 2 µM: < 50%
HepG2
  IC50: > 10 µM
[8]
  inhibition at 72 h, 10 µM: < 5%
RAW264.7 [6]
  inhibition at 50 µM: < 50%
NCI-N87
  IC50: 7.3 µM
RAW264.7 [9]
  inhibition at 0.4 µM: < 50%

## COC(=O)[C@]12CCC(C)(C)CC1=C1CC[C@@H]3[C@@]4(C)CC[C@H](O)C(C)(C)[C@@H]4CC[C@@]3(C)[C@]1(C(=O)O)CC2
MCF7
  IC50: > 10 µM
HepG2
  IC50: 5 µM
NCI-N87
  IC50: 5.1 µM

## C=C1[C@@H](O)[C@H](O)C[C@]2(C)[C@H]3CC=C4[C@@H]5[C@@H](C)[C@H](C)CC[C@]5(C(=O)O)CC[C@@]4(C)[C@]3(C)CC[C@@H]12 [ILEKUDINOL B]
MCF7
  IC50: > 10 µM
HepG2
  IC50: > 10 µM
NCI-N87
  IC50: 9.1 µM

## CC1(C)CC[C@]2(C(=O)O)CC[C@]3(C)C(=CC[C@@H]4[C@@]5(C)CC[C@H](O)C(C)(C)[C@@H]5CC[C@]43C)[C@@H]2C1 [OLEANOLIC_ACID]
MCF7
  IC50: > 10 µM
HepG2
  IC50: > 10 µM
NCI-N87
  IC50: > 10 µM

## CC1(C)CC[C@]2(C(=O)O)CC[C@]3(C)C(=CC[C@@H]4[C@@]5(C)C[C@@H](O)[C@H](O)[C@@](C)(CO)[C@@H]5CC[C@]43C)[C@@H]2C1 [ARJUNOLIC ACID]
RAW264.7 [1]
  inhibition at 2 µM: < 50%
RAW264.7 [7]
  inhibition at 0.4 µM: < 50%
RAW264.7 [2]
  inhibition at 10 µM: < 50%
MCF7
  IC50: > 10 µM
RAW264.7 [3]
  inhibition at 10 µM: < 50%
RAW264.7 [4]
  inhibition at 50 µM: < 50%
RAW264.7 [5]
  inhibition at 2 µM: < 50%
HepG2
  IC50: > 10 µM
[8]
  inhibition at 72 h, 10 µM: < 5%
RAW264.7 [6]
  inhibition at 50 µM: < 50%
NCI-N87
  IC50: > 10 µM
RAW264.7 [9]
  inhibition at 0.4 µM: < 50%

## C[C@H]1[C@H](C)CC[C@]2(C(=O)O)CC[C@]3(C)C(=CC[C@@H]4[C@@]5(C)C[C@@H](O)[C@H](O)C(C)(C)[C@@H]5CC[C@]43C)[C@H]12 [COROSOLIC ACID]
RAW264.7 [1]
  inhibition at 2 µM: < 50%
RAW264.7 [7]
  inhibition at 0.4 µM: < 50%
RAW264.7 [2]
  inhibition at 10 µM: < 50%
MCF7
  IC50: > 10 µM
RAW264.7 [3]
  inhibition at 10 µM: < 50%
RAW264.7 [4]
  inhibition at 50 µM: < 50%
RAW264.7 [5]
  inhibition at 2 µM: < 50%
HepG2
  IC50: > 10 µM
[8]
  inhibition at 72 h, 10 µM: < 5%
RAW264.7 [6]
  inhibition at 50 µM: < 50%
NCI-N87
  IC50: 4.4 µM
RAW264.7 [9]
  inhibition at 0.4 µM: < 50%

## CC1=CC[C@]2(C(=O)O)CC[C@]3(C=O)[C@H](CC[C@@H]4[C@@]5(C)CC[C@H](O)C(C)(C)[C@@H]5CC[C@]43C)[C@H]2[C@@H]1C
RAW264.7 [1]
  inhibition at 2 µM: 14.1%
RAW264.7 [7]
  inhibition at 0.4 µM: 14.8%
RAW264.7 [2]
  inhibition at 10 µM: 35.9%
MCF7
  IC50: > 10 µM
RAW264.7 [3]
  inhibition at 10 µM: 53.8%
RAW264.7 [5]
  inhibition at 2 µM: 19.2%
HepG2
  IC50: > 10 µM
[8]
  inhibition at 72 h, 10 µM: < 5%
NCI-N87
  IC50: > 10 µM
RAW264.7 [9]
  inhibition at 0.4 µM: 23.6%
